Laboratory results reported in ChEMBL document CHEMBL4373658, “Scaffold hybridization strategy towards potent hydroxamate-based inhibitors of Flaviviridae viruses and Trypanosoma species” (Medchemcomm, 2019).
Calls of active or inactive are those of the source. The calls are words filed in the database; no cut-off is given here.

Experiments:
[1] = Cytotoxicity against human HuH5.2 cells assessed as reduction in cell viability incubated for 72 hrs by measuring intracellular ATP levels
[2] = Selectivity index, ratio of CC50 for human Huh5.2 cells to EC50 for HCV genotype 4a ED43; type: toxicity; settings: read-out: Ratio CC50/EC50
How it was run: (§1)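 Viability read as intracellular ATP, not MTT: 10^4 Huh5-2 cells/well, after 24 h exposed to compounds 72 h at 37 °C, 5% CO2, lysed, luminescent ATP kit read, ATP normalized to protein. CC50 versus DMSO control via nonlinear regression of log concentration; mean ± SD of three independent experiments in triplicate. SI = CC50/EC50.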

dengue virus type 2 = test: Antiviral activity against DENV 2 16681 infected in human HuH7 cells assessed as reduction in viral replication incubated for 3 days by luciferase reporter gene assay; type: functional, organism-based; settings: Dengue virus, 16681, Huh-7, 72 h
How it was run: (§2)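 Stable subgenomic replicon cell lines (Huh5-2 HCV 1b Con1 firefly luciferase; Huh7.5-3a S52, Huh7.5-4a ED43; Huh7-D2 DENV2 16681 Renilla luciferase) seeded 1×10^4 cells/well, 24 h at 37 °C, then serial compound dilutions in complete DMEM without G418 for 3 days at 37 °C. Lysate F-Luc or R-Luc (12 μM coelenterazine, pH 7.4 buffer) normalized to Bradford protein, expressed as % of DMSO control. EC50 from nonlinear regression of log concentration.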

Hepatitis C virus [3] = test: Antiviral activity against HCV genotype 3a S52 infected in human HuH7.5 cells assessed as reduction in viral replication incubated for 3 days by luciferase reporter gene assay; type: functional, organism-based, Hepacivirus hominis; settings: subtype 3a S52, Huh7.5, 72 h
How it was run: as §2

[4] = Selectivity index, ratio of CC50 for human Huh5.2 cells to EC50 for DENV2 16681; type: toxicity; settings: read-out: Ratio CC50/EC50
[5] = Cytotoxicity against rat L6 cells assessed as reduction in cell viability incubated for 6 days by resazurin dye based fluorescence assay
How it was run: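 Rat skeletal myoblast L6 cells seeded in triplicate at 1 × 10⁴ mL⁻¹ in growth medium containing a range of compound concentrations, 6 days at 37 °C; resazurin added, 8 h further, fluorescence read. CC50 = concentration giving 50% growth inhibition; mean of triplicate experiments ± SEM.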

[6] = Selectivity index, ratio of CC50 for human Huh5.2 cells to EC50 for HCV genotype 3a S52; type: toxicity; settings: read-out: Ratio CC50/EC50
How it was run: as §1

Hepatitis C virus [7] = test: Antiviral activity against HCV genotype 4a ED43 infected in human HuH7.5 cells assessed as reduction in viral replication incubated for 3 days by luciferase reporter gene assay; type: functional, organism-based, Hepacivirus hominis; settings: subtype 4a ED43, Huh7.5, 72 h
How it was run: as §2

Trypanosoma cruzi = test: Antitrypanosomal activity against Trypanosoma cruzi strain CL Brener epimastigotes form assessed as inhibition of growth incubated for 4 days by resazurin dye based fluorescence assay; type: functional, organism-based; settings: 96 h
[8] = Selectivity index, ratio of CC50 for rat L6 cells to EC50 for Trypanosoma brucei 221 bloodstream form; type: toxicity; settings: read-out: Ratio CC50/EC50
How it was run: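 T. brucei strain 221 bloodstream forms in modified Iscove's medium diluted to 2.5 × 10⁴ mL⁻¹, eight-point concentration curves at 37 °C; resazurin added after 48 h, further 16 h incubation; fluorescence at excitation 545 nm, emission 590 nm. EC50 and EC90 from triplicate experiments. SI = L6 CC50/EC50.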

[9] = Selectivity index, ratio of CC50 for human Huh5.2 cells to EC50 for HCV genotype 1b Con1; type: toxicity; settings: read-out: Ratio CC50/EC50
How it was run: as §1

Hepatitis C virus [10] = test: Antiviral activity against HCV genotype 1b Con1 infected in human HuH5.2 cells assessed as reduction in viral replication incubated for 3 days by luciferase reporter gene assay; type: functional, organism-based, Hepacivirus hominis; settings: subtype 1b Con1, Huh-5-2, 72 h
How it was run: as §2

Trypanosoma brucei = test: Antitrypanosomal activity against Trypanosoma brucei 221 bloodstream form assessed as inhibition of growth incubated for 4 days by resazurin dye based fluorescence assay; type: functional, organism-based; settings: Trypanosoma brucei, 221, 96 h
[11] = Selectivity index, ratio of CC50 for rat L6 cells to EC50 for Trypanosoma cruzi strain CL Brener epimastigotes; type: toxicity; settings: read-out: Ratio CC50/EC50
[12] = molecular target: RNA-directed RNA polymerase (Hepacivirus hominis, UniProt O39930); test: Inhibition of HCV genotype 1b NS5B RNA dependent RNA polymerase; set-up: species or system Hepatitis C virus subtype 1b
Nonstructural protein 5A = molecular target: T1, Nonstructural protein 5A (Hepatitis C virus, UniProt Q5L478); test: Inhibition of HCV genotype 1b NS5A; set-up: species or system Hepatitis C virus subtype 1b
T1 sequence (Q5L478 whole entry): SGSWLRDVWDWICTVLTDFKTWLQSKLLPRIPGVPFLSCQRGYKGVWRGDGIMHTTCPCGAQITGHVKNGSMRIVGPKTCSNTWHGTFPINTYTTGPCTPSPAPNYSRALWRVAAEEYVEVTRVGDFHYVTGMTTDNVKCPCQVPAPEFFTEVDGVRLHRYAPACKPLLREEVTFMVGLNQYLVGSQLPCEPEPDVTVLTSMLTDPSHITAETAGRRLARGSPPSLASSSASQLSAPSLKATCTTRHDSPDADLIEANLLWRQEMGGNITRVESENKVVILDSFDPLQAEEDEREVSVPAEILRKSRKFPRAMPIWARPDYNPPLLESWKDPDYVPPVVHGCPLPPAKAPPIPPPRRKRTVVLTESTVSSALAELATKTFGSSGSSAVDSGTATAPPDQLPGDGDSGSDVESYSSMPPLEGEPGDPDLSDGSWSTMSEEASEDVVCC

Hepatitis C virus [13] = test: Antiviral activity against HCV genotype 4a ED43 infected in human HuH7.5 cells assessed as reduction in viral RNA at 0.01 to 10 uM incubated for 3 days by qRT-PCR analysis; type: functional, organism-based; settings: Hepacivirus hominis, subtype 4a ED43
How it was run: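 Huh7.5-4a replicon cells treated with serial dilutions or DMSO; (+) strand HCV RNA quantified by RT-qPCR, normalized to housekeeping gene YWHAZ mRNA, expressed as percentage of solvent-treated control.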

Hepatitis C virus [14] = test: Antiviral activity against HCV genotype 4a ED43 infected in human HuH7.5 cells assessed as reduction in viral NS5A expression at 2 to 5 uM incubated for 3 days by immunofluorescence assay; type: functional, organism-based; settings: Hepacivirus hominis, subtype 4a ED43
How it was run: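 Huh7.5-4a replicon cells given serial compound dilutions or DMSO; HCV NS5A detected by indirect immunofluorescence, nuclei stained with propidium iodide as viability control, confocal imaging.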

[15] = Inhibition of HCV genotype 1b NS3/4A protease; set-up: species or system Hepatitis C virus subtype 1b

Sequence of RNA-directed RNA polymerase (O39930 whole entry): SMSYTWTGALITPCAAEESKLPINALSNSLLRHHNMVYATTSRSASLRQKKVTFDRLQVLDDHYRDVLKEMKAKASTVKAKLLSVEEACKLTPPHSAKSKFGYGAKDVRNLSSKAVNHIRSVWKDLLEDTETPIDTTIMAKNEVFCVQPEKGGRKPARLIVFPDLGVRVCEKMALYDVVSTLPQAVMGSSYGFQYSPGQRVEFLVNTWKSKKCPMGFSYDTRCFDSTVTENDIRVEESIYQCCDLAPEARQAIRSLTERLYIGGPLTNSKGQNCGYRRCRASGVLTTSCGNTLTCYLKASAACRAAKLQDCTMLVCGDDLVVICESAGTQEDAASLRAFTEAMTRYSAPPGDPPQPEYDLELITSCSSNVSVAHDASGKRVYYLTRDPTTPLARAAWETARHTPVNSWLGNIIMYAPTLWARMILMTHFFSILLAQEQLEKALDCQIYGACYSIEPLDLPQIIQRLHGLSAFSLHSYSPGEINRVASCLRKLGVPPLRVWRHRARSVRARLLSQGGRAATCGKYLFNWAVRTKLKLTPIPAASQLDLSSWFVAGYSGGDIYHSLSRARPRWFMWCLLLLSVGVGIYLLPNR

Row | Structure (SMILES) | CC50 at 72 h [1] | selectivity ratio [2] | CC50 at 144 h [5] | EC50 (Hepatitis C virus [7]) | EC50 (Trypanosoma cruzi) | EC90 (Trypanosoma cruzi) | selectivity ratio [8] | selectivity ratio [9] | EC50 (Hepatitis C virus [10]) | EC50 (Trypanosoma brucei) | EC90 (Trypanosoma brucei) | selectivity ratio [11] | also measured
1 | O=C(CN1C(=O)NC2(CCc3ccccc32)C1=O)NO (stereo unspecified) | > 200000 nM | > 345 | 268000 nM | 580 nM | > 30000 nM | > 30000 nM | 609 | > 68 | 2920 nM | 440 nM | 800 nM |  | EC50 (dengue virus type 2): 96300 nM; EC50 (Hepatitis C virus [3]): 2970 nM; selectivity ratio [4]: > 2; selectivity ratio [6]: > 67
2 | O=C(CN1C(=O)N(Cc2ccccc2)C2(CCc3ccccc32)C1=O)NO (stereo unspecified) | 7530 nM | 54 | 6270 nM | 140 nM | 1700 nM | 3010 nM | 62 | 34 | 220 nM | 101 nM | 192 nM | 4 | 
3 | COc1c(-c2ccc3cc(NS(C)(=O)=O)ccc3c2)cc(-n2ccc(=O)[nH]c2=O)cc1C(C)(C)C [DASABUVIR] |  |  |  |  |  |  |  |  |  |  |  |  | EC50 [12]: 1.8 nM
4 | O=C(CN1C(=O)NC2(CCCc3ccccc32)C1=O)NO (stereo unspecified) | > 200000 nM | > 526 | 419000 nM | 380 nM | > 30000 nM | > 30000 nM | 590 | > 142 | 1410 nM | 710 nM | 1270 nM |  | EC50 (dengue virus type 2): 61500 nM; EC50 (Hepatitis C virus [3]): 2370 nM; selectivity ratio [4]: > 3; selectivity ratio [6]: > 84
5 | O=C1Cn2c(cc3ccccc32)C(=O)N1O | > 200000 nM |  |  |  |  |  |  | > 1.6 | 126000 nM |  |  |  | 
6 | O=C1NC(=O)C2(CCc3ccccc32)N1 (stereo unspecified) | > 10000 nM |  | > 500000 nM |  | > 500000 nM |  |  |  | > 10000 nM | > 50000 nM |  |  | 
7 | O=C(CN1C(=O)CNC2(CCCCCC2)C1=O)NO |  |  |  |  |  |  |  |  |  | 1870 nM | 2530 nM |  | 
8 | CN1C(=O)N(CC(=O)NO)C(=O)C12CCc1ccccc12 (stereo unspecified) | 26900 nM | 128 | 550000 nM | 210 nM | > 30000 nM |  | 451 | 19 | 1410 nM | 1220 nM | 1930 nM |  | 
9 | O=C(CN1C(=O)N(Cc2ccccc2)C2(CCCCc3ccccc32)C1=O)NO (stereo unspecified) | 5450 nM | 45 | 7850 nM | 120 nM | 495 nM | 940 nM | 604 | 5 | 1000 nM | 13 nM | 18 nM | 16 | 
10 | COC(=O)N[C@H](C(=O)N1CCC[C@H]1c1nc(-c2ccc(-c3ccc(-c4c[nH]c([C@@H]5CCCN5C(=O)[C@@H](NC(=O)OC)C(C)C)n4)cc3)cc2)c[nH]1)C(C)C [DACLATASVIR] |  |  |  |  |  |  |  |  |  |  |  |  | EC50 (Nonstructural protein 5A): 0.002 nM
11 | CN1C(=O)N(CC(=O)NO)C(=O)C12CCCCc1ccccc12 (stereo unspecified) | 112000 nM | 1020 | 16400 nM | 110 nM | 10600 nM | 15300 nM | 71 | 95 | 1180 nM | 230 nM | 300 nM | 2 | 
12 | O=C(CN1C(=O)N(Cc2ccccc2)C2(CCCc3ccccc32)C1=O)NO (stereo unspecified) | 8900 nM | 127 | 3170 nM | 70 nM | 960 nM | 1710 nM | 63 | 28 | 320 nM | 50 nM | 77 nM | 3 | 
13 | O=C(CN1C(=O)NC2(CCCCc3ccccc32)C1=O)NO (stereo unspecified) | 198000 nM | 1980 | 125000 nM | 100 nM | > 30000 nM |  | 313 | 794 | 250 nM | 400 nM | 520 nM |  | Activity (Hepatitis C virus [13]): Active; Activity (Hepatitis C virus [14]): Active; EC50 (dengue virus type 2): 16300 nM; EC50 (Hepatitis C virus [3]): 80 nM; selectivity ratio [4]: 12; selectivity ratio [6]: 2480
14 | CC[C@@H]1[C@@H]2CN(C(=O)[C@H](C(C)(C)C)NC(=O)O[C@@H]3C[C@H]3CCCCC(F)(F)c3nc4ccc(OC)cc4nc3O2)[C@@H]1C(=O)N[C@]1(C(=O)NS(=O)(=O)C2(C)CC2)C[C@H]1C(F)F |  |  |  |  |  |  |  |  |  |  |  |  | EC50 [15]: 3.3 nM
15 | CN1C(=O)N(CC(=O)NO)C(=O)C12CCCc1ccccc12 (stereo unspecified) | 143000 nM | 682 | 28200 nM | 210 nM | 27600 nM | 42100 nM | 15 | 99 | 1450 nM | 1910 nM | 4690 nM | 1 | Activity (Hepatitis C virus [13]): Active
16 | CC(C)OC(=O)[C@H](C)N[P@](=O)(OC[C@H]1O[C@@H](n2ccc(=O)[nH]c2=O)[C@](C)(F)[C@@H]1O)Oc1ccccc1 [SOFOSBUVIR] |  |  |  |  |  |  |  |  |  |  |  |  | EC50 [12]: 102 nM
